Experimental data reported in ChEMBL document CHEMBL5712894, “Regulation of angiotensin II actions by enhancers and super-enhancers in vascular smooth muscle cells” (Nat Commun, 2017).
Calls of active or inactive are those of the source. No cut-off for these calls is given here.

Experiments:
VSMC [1] = experiment: Downregulation of ESM1 gene expression in human VSMC cells pretreated with compound at 250 to 500 nM followed by AngII addition measured by RT-qPCR analysis; type: functional, cell-based; conditions: dose 250-500 nM
VSMC [2] = experiment: Downregulation of Fst gene expression in human VSMC cells pretreated with compound at 250 to 500 nM followed by AngII addition measured by RT-qPCR analysis; type: functional, cell-based; conditions: dose 250-500 nM
Rattus norvegicus [3] = organism: Rattus norvegicus; experiment: Downregulation of fst gene expression in rat aorta pretreated with compound at 500 nM followed by AngII addition measured by ChIP assay; type: functional, tissue-based
VSMC [4] = experiment: Downregulation of Flt gene expression in human VSMC cells pretreated with compound at 250 to 500 nM followed by AngII addition measured by RT-qPCR analysis; type: functional, cell-based; conditions: dose 250-500 nM
VSMC [5] = experiment: Downregulation of Tgif1 gene expression in human VSMC cells pretreated with compound at 250 to 500 nM followed by AngII addition measured by RT-qPCR analysis; type: functional, cell-based; conditions: dose 250-500 nM
VSMC [6] = experiment: Downregulation of Fgf2 gene expression in human VSMC cells pretreated with compound at 250 to 500 nM followed by AngII addition measured by RT-qPCR analysis; type: functional, cell-based; conditions: dose 250-500 nM
[7] = Binding affinity of BRD2 (unknown origin) assessed as dissociation constant; parameters: species or system Homo sapiens
Rattus norvegicus [8] = organism: Rattus norvegicus; experiment: Downregulation of Spry2 gene expression in rat aorta pretreated with compound at 500 nM followed by AngII addition measured by ChIP assay; type: functional, tissue-based
Mus musculus [9] = experiment: Antihypersensitivity in 1 ug/kg/min AngII infused C57BL/6 mouse assessed as reduction in medial hypertrophy at 50 mg/kg, ip for 4 weeks by F4/80 staining analysis; type: functional, organism-based
Outline: (§1)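 Male C57BL/6 mice with subcutaneous osmotic minipumps delivering AngII (1.0 μg kg−1 min−1, 28 days); from 2 days post-implantation, 50 mg kg−1 ip once daily (vehicle DMSO). Aortas formalin-fixed, paraffin 5 µm sections. H&E sections quantified for wall thickness; F4/80 IHC (DAB) quantified as reciprocal brown intensity excluding adventitia. Mean + SEM, one-way ANOVA with Tukey.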

VSMC [10] = experiment: Downregulation of Spry2 gene expression in human VSMC cells pretreated with compound at 250 to 500 nM followed by AngII addition measured by RT-qPCR analysis; type: functional, cell-based; conditions: dose 250-500 nM
Mus musculus [11] = experiment: Antihypersensitivity in 1 ug/kg/min AngII infused C57BL/6 mouse assessed as reduction in systolic blood pressure at 50 mg/kg, ip for 4 weeks; type: functional, organism-based
Outline: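 Male C57BL/6 mice infused with AngII via subcutaneous osmotic minipump (1.0 μg kg−1 min−1, 28 days); 50 mg kg−1 ip once daily starting 2 days post-implantation, vehicle DMSO. Systolic pressure by tail cuff during week 4. n = 7–8 mice/group, mean + SEM, one-way ANOVA with Tukey.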

Rattus norvegicus [12] = organism: Rattus norvegicus; experiment: Downregulation of Tgif1 gene expression in rat aorta pretreated with compound at 500 nM followed by AngII addition measured by ChIP assay; type: functional, tissue-based
Rattus norvegicus [13] = organism: Rattus norvegicus; experiment: Downregulation of Fgf2 gene expression in rat aorta pretreated with compound at 500 nM followed by AngII addition measured by ChIP assay; type: functional, tissue-based
VSMC [14] = experiment: Downregulation of Egr2 gene expression in human VSMC cells pretreated with compound at 250 to 500 nM followed by AngII addition measured by RT-qPCR analysis; type: functional, cell-based; conditions: dose 250-500 nM
Rattus norvegicus [15] = organism: Rattus norvegicus; experiment: Downregulation of ESM1 gene expression in rat aorta pretreated with compound at 500 nM followed by AngII addition measured by ChIP assay; type: functional, tissue-based
Rattus norvegicus [16] = organism: Rattus norvegicus; experiment: Downregulation of Foxp1 gene expression in rat aorta pretreated with compound at 500 nM followed by AngII addition measured by ChIP assay; type: functional, tissue-based
VSMC [17] = experiment: Downregulation of Foxp1 gene expression in human VSMC cells pretreated with compound at 250 to 500 nM followed by AngII addition measured by RT-qPCR analysis; type: functional, cell-based; conditions: dose 250-500 nM
Mus musculus [18] = experiment: Antihypersensitivity in 1 ug/kg/min AngII infused C57BL/6 mouse assessed as reduction in inflammation at 50 mg/kg, ip for 4 weeks by F4/80 staining analysis; type: functional, organism-based; outline: as §1

For `Cc1sc2c(c1C)C(c1ccc(Cl)cc1)=N[C@@H](CC(=O)OC(C)(C)C)c1nnc(C)n1-2`, the Activity (VSMC [1]) was “Active”, the Activity (VSMC [2]) was “Active” and the Activity (Rattus norvegicus [3]) was “Active”. The Activity (VSMC [4]) was “Active”, the Activity (VSMC [5]) was “Active” and the Activity (VSMC [6]) was “Active”. For the same molecule, the Kd [7] was about 128 nM, the Activity (Rattus norvegicus [8]) was “Active” and the Activity (Mus musculus [9]) was “Active”. The Activity (VSMC [10]) was “Active”, the Activity (Mus musculus [11]) was “Active” and the Activity (Rattus norvegicus [12]) was “Active”. For the same molecule, the Activity (Rattus norvegicus [13]) was “Active”, the Activity (VSMC [14]) was “Active” and the Activity (Rattus norvegicus [15]) was “Active”. The Activity (Rattus norvegicus [16]) was “Active”, the Activity (VSMC [17]) was “Active” and the Activity (Mus musculus [18]) was “Active”.
